PG9 binder = binds the HIV-1 gp120 antibody PG9. TR-FRET gp120-PG9 antibody binding. inhibition, % at 6.7 µM. 0.43% of 360,000 active; in the data active = inhibition above about 8.5%
PKA-R1A act = activates the PKA-R1A holoenzyme complex; PKA-R1A dissociation, Cy5-IP20 fluorescence polarization; scaled: DMSO 0%, 113 µM cGMP 100%; activation, % at 11.4 µM; 0.083% of 340,000 active; AID 504707;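 active = percent activation above the mean of all tested compounds plus 3 SD, cut at about 19% in these data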;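 note: higher means more PKAc released from R1A so a rise in polarization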
NR2E3 ag-1 = NR2E3 (human) agonism | 0.12% of 320,000 active | inhibition of corepressor binding, % at 4.78 µM | GST-NR2E3/biotin-RetCOR TR-FRET, 1536-well | Q9Y5X4;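 active = percent inhibition above the cutoff of mean plus 3 SD of all tested compounds, set per screening campaign, cut at about 20% in these data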;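 note: 0% = DMSO wells and 100% = biotin wells as full block of FRET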
Target sequence (Q9Y5X4 whole entry, looked up): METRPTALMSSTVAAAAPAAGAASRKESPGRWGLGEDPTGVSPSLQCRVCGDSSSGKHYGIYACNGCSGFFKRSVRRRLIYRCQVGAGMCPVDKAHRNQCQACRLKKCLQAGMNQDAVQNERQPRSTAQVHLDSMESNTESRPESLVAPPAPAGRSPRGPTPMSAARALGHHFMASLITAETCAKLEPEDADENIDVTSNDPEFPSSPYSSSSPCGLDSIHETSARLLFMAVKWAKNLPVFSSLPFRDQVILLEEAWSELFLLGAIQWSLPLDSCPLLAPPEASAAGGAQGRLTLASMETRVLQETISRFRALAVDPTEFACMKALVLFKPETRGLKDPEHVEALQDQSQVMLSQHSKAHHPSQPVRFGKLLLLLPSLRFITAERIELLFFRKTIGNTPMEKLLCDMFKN
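Test system – NR2E3–RetCOR corepressor complex · Quantity – NR2E3 fusion 1.35 nM · Buffer or medium – Tris pH 7.5 · Incubation – Compound–protein incubation for 5 h at 4 °C · Technique – TR-FRET, Eu(K)-anti-GST donor, streptavidin-D2 acceptor, ex 340, em 617/671 nm · Evaluation – percent inhibition of 671/617 nm emission ratio versus biotin and DMSO controls · Plate – 1536-well format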
NR2E3 ag-2 = activates human NR2E3 receptor. 0.35% of 360,000 active. Q9Y5X4. CHO-S Gal4-NCOR/VP16-NR2E3 two-hybrid, luciferase. inhibition of corepressor binding, % at 3.98 µM. AID 602229;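 active = inhibition above the mean of all tested compounds plus 3 SD, cut at about 70% in these data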;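 note: 0% = DMSO with NR2E3 transfected cells and 100% = cells lacking NR2E3 construct; higher means lower luciferase signal from less NR2E3 corepressor binding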
Rev-erbA mod = modulators of human Rev-erb alpha DNA binding. activity, % at 10 µM. 0.79% of 370,000 active. Rev-erbα–FITC-DNA binding, fluorescence polarization, 90 min. P20393;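 active = activity above about 14%, limit read from the data; passing the limit was not always enough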;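 note: 0% = DMSO wells with 35 nM protein and 100% = DMSO wells with 750 nM protein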
PKA-R2B act = PKA-R2B complex activation; P22694+P31323; PKA-R2B holoenzyme dissociation, Cy5-IP20 fluorescence polarization; R2B truncated from residue 108, S112A mutant; 0% DMSO only, 100% 113 µM cGMP; 0.079% of 340,000 active; activation, % at 11.4 µM;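 active = activation above a cutoff set at the mean over all compounds plus 3 SD, cut at about 18% in these data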;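 note: higher means more holoenzyme dissociation and a rise in polarization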
NR2E3 agonist cf = confirmation of human NR2E3 nuclear receptor agonists. shares compounds with NR2E3 ag-1. cell-free NR2E3 corepressor release, TR-FRET, 5 h. activation (reported as inhibition), % at 3.98 µM. 39% of 360 active. AID 2379; in the data active = activation above about 20%
PPARg-NCOR2 ag = counter-screen for NR2E3 agonists: human PPARgamma-NCOR2 interaction agonists | inhibition, % at 3.98 µM | TR-FRET PPARg-NCOR2 coregulator interaction, biochemical | shares compounds with NR2E3 ag-1 | AID 504787 | 45% of 360 active; in the data active = inhibition above about 20%;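 note: 0% = DMSO vehicle and 100% = wells without protein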
The depositor's hits bear a star. Hits are enriched below; roughly 1.6% of the tested compounds scored in any of these assays.

`CCOC(=O)/C=C(C)/C=C/CC(C)CCCC(C)C` (stereo not drawn) gave Rev-erbA mod -2.
For CN1C2C[C@H](OC(=O)[C@H](CO)c3ccccc3)CC1[C@@H](O)C2 (stereo partly drawn) the results were Rev-erbA mod 2.
`Cc1ccc(C[n+]2c(-c3ccc(C)cc3)cc(-c3ccc(C)cc3)cc2-c2ccc(C)cc2)cc1` gave PKA-R1A act -2, NR2E3 ag-1 1, NR2E3 ag-2 99* and PKA-R2B act 17.
`CC(C)C(C(=O)NC(C)(C)C)N1C(=O)CN=C(c2ccccc2)c2ccccc21` (stereo not drawn) gave Rev-erbA mod 5.
`COCCNC(=O)c1c(NC(=O)c2ccc(Br)o2)n(Cc2ccccc2)c2nc3ccccc3nc12` gave PG9 binder 0, PKA-R1A act -15, NR2E3 ag-1 23*, NR2E3 ag-2 -6, Rev-erbA mod -5, PKA-R2B act 2, NR2E3 agonist cf -2 and PPARg-NCOR2 ag 5.
`CC(=O)[C@H]1CCC2C3CC[C@H]4C[C@H](O)CC[C@]4(C)C3C(=O)C[C@@]21C` (stereo partly drawn) gave Rev-erbA mod 1.
CC(C)(C)c1ccc(O)cc1 was read as Rev-erbA mod -2.
`O=C1C(=O)c2ccccc2-c2ccccc21` gave PG9 binder -2, PKA-R1A act -9, NR2E3 ag-1 37*, NR2E3 ag-2 68, Rev-erbA mod -6, PKA-R2B act 1, NR2E3 agonist cf 39* and PPARg-NCOR2 ag 84*.
`C[C@H]1CCC/C=C/C2C[C@H](O)CC2[C@H](O)/C=C/C(=O)O1` (stereo partly drawn) gave PKA-R1A act 4, NR2E3 ag-1 0, NR2E3 ag-2 96* and PKA-R2B act -6.
CCCC[C@@H](C)C[C@@H](C)C(=O)N(C)[C@@H](CC(C)C)C(=O)N[C@H](C(=O)N(C)[C@H](C(=O)N1C[C@@H](O)C[C@H]1C(=O)N1C(=O)C=C[C@@H]1C)C(C)C)C(C)OC(C)=O (stereo partly drawn) was read as PKA-R1A act 6, NR2E3 ag-2 82* and PKA-R2B act -14.
For CCn1nc(-c2ccccc2)nc2c(=O)n(C)c(=O)nc1-2 the results were PKA-R1A act 9, NR2E3 ag-1 41*, NR2E3 ag-2 89* and PKA-R2B act 10.
Screening CCOC(=O)c1c(NS(=O)(=O)c2ccccc2)n(CCCOC)c2nc3ccccc3nc12 returned PG9 binder 3, PKA-R1A act 2, NR2E3 ag-1 38*, NR2E3 ag-2 3, Rev-erbA mod -4, PKA-R2B act -2, NR2E3 agonist cf 1 and PPARg-NCOR2 ag -9.
For O=C(CN1C(=O)[C@@H](Cc2ccc(O)cc2)N=C(c2ccccc2)c2ccccc21)NC1CCCCC1 the results were Rev-erbA mod 5.

Screens: PubChem, several laboratories
